These results are taken from ChEMBL document CHEMBL4396929, “Discovery and development of substituted thiadiazoles as inhibitors of Staphylococcus aureus Sortase A” (Bioorg Med Chem, 2019).

Activity calls are given as the source filed them. The calls are words filed in the database; no cut-off is given here. Some results are limits rather than exact numbers.

For data set [1], the target named is T1, Sortase A (Staphylococcus aureus) (UniProt Q9S446).
T1 sequence (whole entry): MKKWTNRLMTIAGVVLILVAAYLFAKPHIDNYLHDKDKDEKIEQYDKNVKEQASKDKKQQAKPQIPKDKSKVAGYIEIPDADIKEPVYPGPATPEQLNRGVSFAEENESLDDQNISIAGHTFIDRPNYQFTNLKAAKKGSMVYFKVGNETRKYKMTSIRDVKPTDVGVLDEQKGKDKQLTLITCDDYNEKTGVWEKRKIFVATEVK
Kind of data set: Inhibition of recombinant Staphylococcus aureus wild type truncated C-terminal His6 tagged Srt A at 200 uM using Abz-Leu-Pro-Glu-Thr-Gly-Lys(Dnp)-NH2 as substrate preincubated for 15 mins followed by substrate addition measured after 60 mins by FRET assay relative to control. The method in brief: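 FRET read-out: cleavage of the internally quenched substrate relieves Dnp quenching of the Abz fluorophore, and the resulting fluorescence reports SrtA activity. Compound at 200 µM, 15 min preincubation with enzyme. Inhibition reported as mean ± SD, n = 3.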

The target in data set [2] is T1, Sortase A (Staphylococcus aureus). Kind of data set: Binding affinity to Staphylococcus aureus SrtA by ligand based 1D CPMG relaxation dispersion NMR analysis. The procedure, abridged: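 Ligand-observed 1D NMR: spectrum of ligand alone, then ligand with SrtA, acquired after a delay acting as a T2 filter. Binding is scored as a drop in ligand signal intensity.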

For data set [3], the system named is Staphylococcus aureus. Kind of data set: Growth inhibition of Staphylococcus aureus CCUG 15915 measured after 18 to 24 hrs by broth microdilution assay. It is filed as organism-based. A general note: In broth dilution the organism is exposed to a series of concentrations in liquid medium.
Data set [4] relates to Escherichia coli. Kind of data set: Growth inhibition of Escherichia coli CCUG 17620 measured after 18 to 24 hrs by broth microdilution assay. It is filed as organism-based. Conditions: in vitro.
Data set [5] has as its system Staphylococcus aureus. Kind of data set: Growth inhibition of Staphylococcus aureus CCUG 17621 measured after 18 to 24 hrs by broth microdilution assay. It is filed as organism-based.
In data set [6] the target is T2, Sortase A (Staphylococcus aureus, UniProt Q9S446).
T2 sequence (Q9S446 whole entry): T1 sequence (whole entry)
Kind of data set: Inhibition of recombinant Staphylococcus aureus wild type truncated C-terminal His6 tagged Srt A using Abz-Leu-Pro-Glu-Thr-Gly-Lys(Dnp)-NH2 as substrate preincubated for 15 mins followed by substrate addition measured after 60 mins by FRET assay.

Data set [7] concerns the target T2, Sortase A. Kind of data set: Inhibition of recombinant Staphylococcus aureus wild type truncated C-terminal His6 tagged Srt A using Abz-Leu-Pro-Glu-Thr-Gly-Lys(Dnp)-NH2 as substrate preincubated for 30 mins followed by substrate addition measured after 60 mins by FRET assay.
The target of data set [8] is T1, Sortase A (Staphylococcus aureus). The experiment in a line: Irreversible ligand binding to Staphylococcus aureus SrtA using (Abz-Leu-Pro-Glu-Thr-Gly-Lys(Dnp)-NH2 as substrate by competitive binding based 1D CPMG relaxation dispersion NMR analysis. The method in brief: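 Ligand-observed CPMG competition: the ligand–SrtA sample is challenged with a known binder for the same site. Signal recovery indicates displacement and reversible binding; no recovery indicates irreversible binding.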

Data set [9] has as its target T2, Sortase A. The experiment in a line: (§1) Inhibition of recombinant Staphylococcus aureus wild type truncated C-terminal His6 tagged Srt A using Abz-Leu-Pro-Glu-Thr-Gly-Lys(Dnp)-NH2 as substrate preincubated for 30 mins followed by substrate addition measured after 60 mins by FRET assay in presence of 0.5 mM reducing agent, DTT.
In data set [10] the target is T1, Sortase A (Staphylococcus aureus). The data set is described as §1.
Data set [11] shares this target. The experiment in a line: Binding affinity to Staphylococcus aureus 15N-labeled SrtA by protein based 2D SOFAST-HMQC NMR analysis.
Data set [12] shares this target. Kind of data set: Inhibition of recombinant Staphylococcus aureus wild type truncated C-terminal His6 tagged Srt A at 167 uM using Abz-Leu-Pro-Glu-Thr-Gly-Lys(Dnp)-NH2 as substrate preincubated for 15 mins followed by substrate addition measured after 60 mins by FRET assay relative to control. The procedure, abridged:
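FRET activity assay with an internally quenched substrate. Cleavage by SrtA separates the Abz donor from the Dnp quencher, and the increase in fluorescence is read. Compound at 167 µM with 15 min incubation. Percent inhibition is given as mean ± SD, n = 2.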

Data set [13] has the same target. The experiment in a line: Reversible ligand binding to Staphylococcus aureus SrtA using (Abz-Leu-Pro-Glu-Thr-Gly-Lys(Dnp)-NH2 as substrate by NMR competitive displacement analysis. The procedure, abridged:
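Ligand-observed CPMG NMR uses a delay acting as a T2 filter. Spectra are taken of the ligand alone, then after SrtA is added, then after a known binder is added to compete for the site. Recovery of the ligand signal marks reversible, competitive binding.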

Data set [14] shares this target. Kind of data set: Inhibition of recombinant Staphylococcus aureus wild type truncated C-terminal His6 tagged Srt A at 200 uM using Abz-Leu-Pro-Glu-Thr-Gly-Lys(Dnp)-NH2 as substrate preincubated for 6.3 hrs followed by substrate addition measured after 60 mins by FRET assay relative to control.
Data set [15] has the same target. The experiment in a line: Covalent ligand binding to recombinant Staphylococcus aureus wild type truncated C-terminal His6 tagged SrtA assessed as enzyme modifications by measuring aminothiadiazolyl-thio (+130.96119 Da, +C2HN3S2) and nitrobenzyl-thio (+167.00410, +C7H5NO2S) fragments at 200 uM by LCMS analysis.
Data set [16] has the same target. Kind of data set: Covalent ligand binding to recombinant Staphylococcus aureus wild type truncated C-terminal His6 tagged SrtA assessed as enzyme modifications by measuring nicotinamido-thiadiazolyl thio (+235.98265 Da, +C8H4N4OS2) and nitrobenzyl-thio (+167.00410, +C7H5NO2S) fragments at 200 uM by LCMS analysis.

The inhibition is the relative decrease from the control value, in per cent. What is called IC50 is the concentration that inhibits the measured activity by half.

In the case of `Nc1nnc(SCc2ccc(F)cc2)s1`, the inhibition in data set [1] was 5%. Also, the outcome in data set [2] was inactive.

Turning to `N#Cc1ccc(CSc2nnc(N)s2)cc1`, in [1], the inhibition worked out at 2%. The outcome in data set [2] was inactive.

For `O=[N+]([O-])c1cccc(CSc2nnc(N3CCOCC3)s2)c1`, the MIC in [3], in data set [4] and in data set [5] was greater than 256 µg/mL in each case. Besides, the inhibition in data set [1] is 29%. The outcome in data set [2] was Active.

For `FC(F)(F)c1ccnc(Sc2nc[nH]n2)n1`, the IC50 in [6] was 19 µM.

As to `CC(=O)Nc1nnc(SCc2ccc([N+](=O)[O-])cc2)s1`, in data set [6], the IC50 is 127 µM. Further, the inhibition in data set [1] was found to be 94%. Also, the outcome in data set [2] was Active.

Regarding `Nc1nnc(Sc2ccccc2)s1`, the inhibition in [1] turned out to be 25%. Also, the result in data set [2] was inactive.

With `O=[N+]([O-])c1cccc(CSc2nnc(Nc3cccnc3)s2)c1`, the inhibition in data set [1] stood at 37%.

Turning to `Nc1nnc(Sc2ccc([N+](=O)[O-])cc2)s1`, the concentration for half-maximal inhibition (IC50) result in [7] is reported as “Not Active”. Also, in data set [1], the inhibition came out at 35%. For the same compound, the outcome in data set [2] was inactive.

Turning to `CCSc1c(S)cnn(-c2ccccc2)c1=O`, the IC50 in data set [6] came to 3 µM.

On to `CC(C)n1c(S)nc2c1c(=O)n(C)c(=O)n2C`, for which the IC50 in data set [6] was determined as 50 µM. For the same compound, the outcome in data set [8] was Active.

Take `O=[N+]([O-])c1cccc(CSc2nnc(Br)s2)c1`: in [1], the inhibition turned out to be 19%.

Consider `O=C(Nc1nnc(SCc2cccc([N+](=O)[O-])c2)s1)c1cccnc1`, for which, in [1], the inhibition amounted to 13%.

With `N#Cc1ccccc1CSc1nnc(N)s1`, the IC50 in data set [6] amounted to 1740 µM. In addition, the MIC in data set [3], in [4] and in data set [5] was greater than 256 µg/mL in each case. Further, the inhibition in [1] turned out to be 1%. Moreover, the outcome in [2] was Active.

Regarding `Nc1nnc(SCc2cccc([N+](=O)[O-])c2)s1`, the IC50 in data set [6] came out at 521 µM. In addition, the MIC in [3], in data set [4] and in data set [5] was greater than 256 µg/mL in each case. The inhibition in data set [1] was 11%. Further, in data set [2], the outcome was Active.

With `O=C(Nc1nnc(SCc2cccc([N+](=O)[O-])c2)s1)c1ccncc1`, the MIC in data set [3], in data set [4] and in data set [5] was greater than 256 µg/mL throughout. Also, the inhibition in data set [1] is 8%. Moreover, the result in data set [2] was Active.

For `O=c1c(O)c(-c2ccc(O)cc2O)oc2cc(O)cc(O)c12` [MORIN], the IC50 in data set [9] was found to be 19 µM.

`Nc1nnc(Sc2ccc([N+](=O)[O-])c3nonc23)s1`: the IC50 in [6] is 6 to 6.2 µM. For the same compound, in data set [10], the inhibition entry is “inactive”. The result in data set [11], in [13] and in data set [2] was Active. For the same compound, the inhibition in data set [12] stood at 101%.

As for `Nc1nnc(SCc2ccc3ccccc3c2)s1`, the inhibition in [1] was determined as 13%.

For the compound `Nc1nnc(SCc2ccccc2)s1`, the inhibition in data set [1] came to 0%. The outcome in data set [2] was inactive.

As for `O=[N+]([O-])c1ccc(CSc2nnc(N3CCNCC3)s2)cc1`, in data set [6], the IC50 stood at 71 µM. For the same compound, the inhibition in data set [1] is 80%. In data set [2], the outcome was Active.

On to `O=[N+]([O-])c1cccc(CSc2nnc(N3CCNCC3)s2)c1`, for which the MIC in data set [3], in [4] and in [5] was greater than 256 µg/mL throughout. Also, the inhibition in data set [1] came to 27%; in data set [14] it was 38%. Further, the outcome in [2] was inactive.

With `Nc1nnc(SCc2ccc([N+](=O)[O-])cc2)s1`, the IC50 in data set [6] was 26 µM. Further, the MIC in data set [3], in [4] and in data set [5] was greater than 256 µg/mL each time. Besides, in data set [10], the inhibition entry is “inactive”. The outcome in [15] and in data set [2] was Active. Also, the inhibition in data set [1] turned out to be 101%.

For the compound `O=C(Nc1nnc(SCc2cccc([N+](=O)[O-])c2)s1)c1ccco1`, the inhibition in data set [1] came out at 6%.

For `CC(=O)Nc1nnc(SCc2cccc([N+](=O)[O-])c2)s1`, the MIC in data set [3], in data set [4] and in [5] was greater than 256 µg/mL in each case. For the same compound, the inhibition in [1] was 18%.

Turning to `O=[N+]([O-])c1ccc(CSc2nnc(N3CCOCC3)s2)cc1`, in data set [6], the IC50 was 9 µM. In data set [1], the inhibition was 104%. The outcome in data set [2] was Active.

Take `O=C(Nc1nnc(SCc2ccc([N+](=O)[O-])cc2)s1)c1cccnc1`: in data set [6], the half-maximal inhibitory concentration (IC50) worked out at 3.8 µM. In data set [10], the inhibition result is “inactive”. Moreover, the inhibition in [1] was determined as 100%. In addition, in data set [16], the outcome was Active. Further, the outcome in data set [2] was inactive.

With `O=C(Nc1nnc(SCc2ccc([N+](=O)[O-])cc2)s1)c1ccncc1`, in data set [6], the IC50 worked out at 42 µM. Besides, in data set [1], the inhibition was found to be 99%. Besides, the result in [2] was inactive.

Regarding `Nc1nnc(SCCc2cccc([N+](=O)[O-])c2)s1`, the inhibition in data set [1] was found to be 13%. Moreover, the result in data set [2] was inactive.
